Source: ChEMBL document CHEMBL1806371, “Selenocyanates and diselenides: a new class of potent antileishmanial agents” (Eur J Med Chem, 2011)

How the values were obtained:
Leishmania infantum [1] = assay: Antileishmanial activity against Leishmania infantum MCAN/ES/89/IPZ229/1/89 promastigotes after 24 hrs […]; type: functional, organism-based; details: MCAN/ES/89/IPZ229/1/89, 24 h
Summary of the method: (§1)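 Log-phase L. infantum promastigotes (RPMI-1640, 10% FCS, 25 mM HEPES, pH 7.2, 26 °C) treated at 2×10^6 parasites/mL for 24 h. Screening used 25, 12.5 and 6.25 μM to give percent growth inhibition. Living cells measured by flow cytometry with propidium iodide exclusion. At least three independent experiments.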

Leishmania infantum [2] = assay: Antileishmanial activity against Leishmania infantum MCAN/ES/89/IPZ229/1/89 amastigotes after 24 hrs by microscopy; type: functional, organism-based; details: MCAN/ES/89/IPZ229/1/89, 24 h
Summary of the method: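 Axenic L. infantum amastigotes (M199, 10% FCS, pH 5.4, 37 °C) treated in log phase at 1×10^6 parasites/mL for 24 h. Living cells counted by flow cytometry with propidium iodide exclusion, with microscopic observation by phase contrast or fluorescence. At least three independent experiments.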

[3] = Selectivity ratio, ratio of IC50 for human THP1 cells to IC50 for Leishmania infantum MCAN/ES/89/IPZ229/1/89 amastigotes; type: ADME, cell-based; details: THP-1 cells, read-out: Ratio IC50
Summary of the method: (§2)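 Selectivity index is IC50 against Jurkat or THP-1 cells divided by IC50 against L. infantum amastigotes. Host cells were treated in log phase at 4×10^5 cells/mL for 24 h at 37 °C, 5% CO2, at 0.08, 0.4, 2.0, 10.0 and 50.0 μM. Viability was measured by flow cytometry with propidium iodide exclusion.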

Leishmania infantum [4] = assay: Antileishmanial activity against Leishmania infantum MCAN/ES/89/IPZ229/1/89 amastigotes expressing GFP infected in human THP1 cells assessed as parasite infected cells at 3 uM after 48 hrs by flow cytometry (reference value: 35%); type: functional, THP-1
Jurkat [5] = assay: Cytotoxicity against human Jurkat cells assessed as live cells in neubauer chamber after 24 hrs by trypan blue assay; type: cell-based
[6] = Human intestinal absorption in human; type: ADME, organism-based; details: read-out: HIA
Summary of the method: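 Values are computed, not measured. Human intestinal absorption (%) and Caco-2 permeability (nm/s) were predicted in silico with the PreADMET program.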

[7] = Permeability across human Caco2 cells; type: ADME, cell-based; details: Caco-2, read-out: permeability
[8] = Selectivity ratio, ratio of IC50 for human Jurkat cells to IC50 for Leishmania infantum MCAN/ES/89/IPZ229/1/89 amastigotes; type: ADME, cell-based; details: read-out: Ratio IC50; summary of the method: as §2
THP-1 [9] = assay: Cytotoxicity against human THP1 cells assessed as live cells in neubauer chamber after 24 hrs by trypan blue assay; type: cell-based; details: THP-1, 24 h
Jurkat [10] = assay: Cytotoxicity against human Jurkat cells infected with Leishmania infantum MCAN/ES/89/IPZ229/1/89 at 1 uM by phase contrast microscopy; type: cell-based
Jurkat [11] = assay: Cytotoxicity against human Jurkat cells infected with Leishmania infantum MCAN/ES/89/IPZ229/1/89 at 3 uM by phase contrast microscopy; type: cell-based
Jurkat [12] = assay: Cytotoxicity against human Jurkat cells infected with Leishmania infantum MCAN/ES/89/IPZ229/1/89 at 1 uM using propidium iodide staining by fluorescence contrast microscopy; type: cell-based
Leishmania infantum [13] = assay: Antileishmanial activity against Leishmania infantum MCAN/ES/89/IPZ229/1/89 promastigotes assessed as growth inhibition at 6.25 uM after 24 hrs; type: functional; summary of the method: as §1
Jurkat [14] = assay: Cytotoxicity against human Jurkat cells infected with Leishmania infantum MCAN/ES/89/IPZ229/1/89 at 3 uM using propidium iodide staining by fluorescence contrast microscopy; type: cell-based
Leishmania infantum [15] = assay: Antileishmanial activity against Leishmania infantum MCAN/ES/89/IPZ229/1/89 axenic amastigotes infected expressing GFP in human […] cells assessed as axenic parasite killing at 3 uM after 48 hrs by propidium iodide staining based flow cytometry; type: functional
Leishmania infantum [16] = assay: Antileishmanial activity against Leishmania infantum MCAN/ES/89/IPZ229/1/89 promastigotes assessed as growth inhibition at 12.5 uM after 24 hrs; type: functional; summary of the method: as §1
THP-1 [17] = assay: Cytotoxicity against human THP1 cells infected with Leishmania infantum MCAN/ES/89/IPZ229/1/89 at 3 uM using propidium iodide staining by fluorescence contrast microscopy; type: cell-based; details: thp-1, 3 µM
Summary of the method: (§3)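 Drug was added to PMA-differentiated THP-1 cells infected with eGFP amastigotes, at 1, 3 and 15 µM, alongside a DMSO control at the highest assay concentration. Propidium iodide was added to a final 5 µg/mL, and cells were examined at once by phase contrast and fluorescence microscopy; PI stains dead cells.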

Leishmania infantum [18] = assay: Antileishmanial activity against Leishmania infantum MCAN/ES/89/IPZ229/1/89 amastigotes expressing GFP infected in human THP1 cells assessed as parasite infected cells after 48 hrs by flow cytometry (reference value: 35%); type: functional, THP-1
THP-1 [19] = assay: Cytotoxicity against human THP1 cells infected with Leishmania infantum MCAN/ES/89/IPZ229/1/89 at 3 uM by phase contrast microscopy; type: cell-based; details: thp-1, 3 µM; summary of the method: as §3
THP-1 [20] = assay: Cytotoxicity against human THP1 cells infected with Leishmania infantum MCAN/ES/89/IPZ229/1/89 at 1 uM using propidium iodide staining by fluorescence contrast microscopy; type: cell-based; details: thp-1, 1 µM; summary of the method: as §3
Leishmania infantum [21] = assay: Antileishmanial activity against Leishmania infantum MCAN/ES/89/IPZ229/1/89 promastigotes assessed as growth inhibition at 25 uM after 24 hrs; type: functional; summary of the method: as §1
THP-1 [22] = assay: Cytotoxicity against human THP1 cells infected with Leishmania infantum MCAN/ES/89/IPZ229/1/89 at 1 uM by phase contrast microscopy; type: cell-based; details: thp-1, 1 µM; summary of the method: as §3
Leishmania infantum [23] = assay: Antileishmanial activity against Leishmania infantum MCAN/ES/89/IPZ229/1/89 axenic amastigotes infected in human THP1 cells expressing GFP assessed as complete killing of parasite at 3 uM after 48 hrs by propidium iodide staining based flow cytometry; type: functional, THP-1
Leishmania infantum [24] = assay: Antileishmanial activity against Leishmania infantum MCAN/ES/89/IPZ229/1/89 amastigotes expressing GFP infected in human THP1 cells assessed as reduction in parasite infection rate at 3 uM after 48 hrs by flow cytometry; type: functional, THP-1; design: scale not given: the % may be the effect or the level left
THP-1 [25] = assay: Cytotoxicity against human THP1 cells infected with Leishmania infantum MCAN/ES/89/IPZ229/1/89 at 3 uM; type: cell-based; details: thp-1, 3 µM

`CCCCCCCCCCCCCCCCCCOCC(COP(=O)([O-])OCC[N+](C)(C)C)OC` (configuration not stated) [EDELFOSINE] showed an IC50 (Leishmania infantum [1]) of 3650 nM, an IC50 (Leishmania infantum [2]) of 820 nM and a selectivity ratio [3] of 6. For the same compound, the Activity (Leishmania infantum [4]) was 5%, the IC50 (Jurkat [5]) was 12.2 µM and the Fa [6] was 98.4%. It also gave a Papp [7] of 3.94 ×10⁻⁶ cm/s, a selectivity ratio [8] of 15 and an IC50 (THP-1 [9]) of 4.96 µM.
With `Nc1ccc([Se][Se]c2ccc(N)cc2)cc1` the Activity (Jurkat [10]) was “Non-toxic”, the Activity (Jurkat [11]) was “Non-toxic” and the Activity (Jurkat [12]) was “Non-toxic”. For the same compound, the GI (Leishmania infantum [13]) was 95.8%, the Activity (Jurkat [14]) was “Non-toxic” and the IC50 (Leishmania infantum [1]) was 960 nM. For the same compound, the Activity (Leishmania infantum [15]) was 100%, the selectivity ratio [3] was 24 and the GI (Leishmania infantum [16]) was 97.6%. For the same compound, the Activity (THP-1 [17]) was “Non-toxic”, the IC50 (Jurkat [5]) was 12.1 µM and the Fa [6] was 97.6%. The Activity (Leishmania infantum [18]) was 9%, the Papp [7] was 2.29 ×10⁻⁶ cm/s and the Activity (THP-1 [19]) was “Non-toxic”. The Activity (THP-1 [20]) was “Non-toxic”, the GI (Leishmania infantum [21]) was 98% and the Activity (THP-1 [22]) was “Non-toxic”. The selectivity ratio [8] was 32, the Activity (Leishmania infantum [23]) was 100% and the IC50 (THP-1 [9]) was 14 µM. For the same compound, the Activity (Leishmania infantum [24]) was 74% and the Activity (THP-1 [25]) was “Non-toxic”.
